# Laboratory results taken from ChEMBL document CHEMBL3576784, “Azolylthioacetamide: A Highly Promising Scaffold for the Development of Metallo-β-lactamase Inhibitors” (ACS Med Chem Lett, 2015).
# Target: Beta-lactamase (Aeromonas veronii, UniProt O31272)
# Assay: Inhibition of Aeromonas veronii metallo-beta-lactamase ImiS expressed in Escherichia coli BL21(DE3) using imipenem substrate pre-incubated for 30 mins by Lineweaver-Burk plot method
# Details: not given; call rule not given here
# How it was run: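 Purified enzyme; initial rates of imipenem hydrolysis followed by UV spectrophotometry (262 or 300 nm) in 50 mM Tris pH 7.0, 25 °C. Substrate 24–140 μM, inhibitor 0–10 μM. Rates in triplicate and averaged. Inhibition mode from Lineweaver–Burk plots. Ki from fits of initial velocity vs substrate concentration at each inhibitor level.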
# Chain of Beta-lactamase (O31272 whole entry): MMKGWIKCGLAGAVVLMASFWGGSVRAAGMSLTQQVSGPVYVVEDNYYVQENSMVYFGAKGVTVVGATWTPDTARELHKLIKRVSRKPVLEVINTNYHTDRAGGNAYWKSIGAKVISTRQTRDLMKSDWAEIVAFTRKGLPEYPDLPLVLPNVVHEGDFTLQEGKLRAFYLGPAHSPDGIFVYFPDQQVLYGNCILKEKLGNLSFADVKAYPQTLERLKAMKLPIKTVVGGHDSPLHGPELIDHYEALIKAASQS
row,Ki,SMILES
1,Not Active,O=C(CSc1nnc(-c2ccccc2C(=O)O)[nH]1)NCc1ccccc1
2,Not Active,O=C(O)CCc1nnc(SCC(=O)Nc2nc3ccccc3s2)[nH]1
3,Not Active,O=C(O)CCCc1nnc(SCC(=O)Nc2nc3ccccc3[nH]2)[nH]1

# Same assay, conditions: read-out: Ki
row,SMILES,Ki [µM]
1,O=C(CSc1nnc(-c2ccccc2C(=O)O)[nH]1)Nc1nc2ccccc2[nH]1,3.6
2,O=C(CSc1nnc(-c2ccccc2C(=O)O)[nH]1)Nc1cccc(Cl)c1,2.4
3,O=C(CSc1nnc(-c2ccccc2C(=O)O)[nH]1)Nc1ccccc1[N+](=O)[O-],2.7
4,O=C(O)CCc1nnc(SCC(=O)Nc2ccccc2)[nH]1,> 5000
5,O=C(O)CCc1nnc(SCC(=O)Nc2nc3ccccc3[nH]2)[nH]1,> 2500
6,O=C(O)CCc1nnc(SCC(=O)Nc2ccc(Cl)cc2)[nH]1,> 5000

# Now from value to compound:
row,Ki [µM],SMILES
1,1.8,O=C(CSc1nnc(-c2ccccc2C(=O)O)[nH]1)Nc1ccccc1
2,1.2,O=C(CSc1nnc(-c2ccccc2C(=O)O)[nH]1)Nc1nc2ccccc2s1
3,1.4,O=C(CSc1nnc(-c2ccccc2C(=O)O)[nH]1)Nc1ccc(Cl)cc1
4,2.2,O=C(CSc1nnc(-c2ccccc2C(=O)O)[nH]1)Nc1ccc([N+](=O)[O-])cc1
5,2.3,O=C(CSc1nnc(-c2ccccc2C(=O)O)[nH]1)Nc1ccccc1Cl
6,1.9,O=C(CSc1nnc(-c2ccccc2C(=O)O)[nH]1)Nc1cccc([N+](=O)[O-])c1
